Experimental data from different studies.
Lines come from different studies, so protocols differ.
Cell line: HCT-116
Read-out: cell growth or viability

| Compound | test | setting | IC50 |
| --- | --- | --- | --- |
| Cc1cc2c(C(N)=O)cccc2n1-c1nc2c(c(NCc3ccccc3O)n1)CCCN2 | ATP luminescence | 72 h | 5 µM |
| Cc1c2c(nn1C)CSCc1cc(n(C)n1)CSc1cc(c3ccccc3c1)OCCCc1c(C(=O)O)n(C)c3c-2c(Cl)ccc13 | CCK-8 | – | 25 µM |
| Cc1cc2c(C(N)=O)cccc2n1-c1nc2c(c(NCc3cccc(O)c3)n1)CCCN2 | ATP luminescence | 72 h | 0.7 µM |
| O=[N+]([O-])c1cc(Br)c(O)c(C=NNc2ccc(Cl)cc2)c1 | MTT | 24 h | 16.6 µM |
| Cc1cc(Cn2ccnc2)nn1C | MTT | 24 h | 241 µM |
| O=C1C(=Nc2ccc(Cl)cc2)c2ccccc2N1Cc1ccc(Br)cc1 | MTT | 48 h | 21.4 µM |
| CN1CCC(NC2CCc3[nH]c4c(C(N)=O)ccc(-c5ccccc5Cl)c4c3C2)CC1 (stereo not shown) | – | 96 h | 0.00023 µM |
| Cc1cc(NS(=O)(=O)c2ccc(NC(=O)/C(C#N)=C/c3cccnc3)cc2)no1 | MTT | 48 h | > 200 µM |
| N#Cc1ccc(-c2cc(COc3cc(C(F)(F)F)nc4ccccc34)on2)cc1 | MTS | 72 h | > 100 µM |
| COc1cccc(-c2cc(NCc3ccc4c(c3)OCO4)nc(N)n2)c1 | – | 72 h | 0.347 µM |
| CONC(=O)Cc1c(C)n(-c2nc3c(c(NCc4ccccc4)n2)CCCN3)c2ccccc12 | ATP luminescence | 72 h | 4.2 µM |
| O=[N+]([O-])c1ccc(O)c(C=NNc2ccc(Br)cc2)c1 | MTT | 24 h | 7.23 µM |
| O=C1CSC(=Nc2cc(C(F)(F)F)ccc2-c2nnc(N3C(=O)CSC3=Nc3ccc([N+](=O)[O-])cc3)s2)N1c1ccc([N+](=O)[O-])cc1 | MTT | – | 74.4 µM |
| O=C(O)c1nn(Cc2ccc(Cl)cc2Cl)c2ccccc12 | – | 48 h | 247 µM |
| CCCNC(=S)N/N=C/c1cccc2cc3ccccc3nc12 | MTT | 48 h | 43.3 µM |
| CC(C)c1cccc(C(C)C)c1N=C1C(=O)Nc2ccccc21 | MTT | 48 h | 4.65 µM |
| COc1cccc2c1C(=O)c1c(O)c3c(c(O)c1C2=O)C[C@@](O)(C(=O)CO)C[C@@H]3O[C@H]1C[C@H](N)[C@H](O)[C@H](C)O1 | MTT | 24 h | 1.06 µM |
| CC(C)c1cccc(C(C)C)c1N=C1C(=O)N(Cc2cccc(Cl)c2)c2ccccc21 | MTT | 48 h | 22.4 µM |
| O=C(CSc1nc2ccccc2s1)N/N=C/c1ccc(OCC(=O)Nc2ccc(Br)cc2)cc1 | MTS | 72 h | > 100 µM |
| Fc1ccc(NC(=S)N/N=C/c2cccc3cc4ccccc4nc23)cc1 | MTT | 48 h | > 50 µM |
| FC(F)(F)c1ccc(-c2nnc(-c3nn(Cc4ccc(Cl)cc4Cl)c4ccccc34)o2)cc1 | – | 48 h | 323 µM |
| FC(F)(F)c1ccc(-c2cc(CNc3cccc4cccnc34)on2)cc1 | MTS | 72 h | > 100 µM |
| Clc1ccc(Cn2nc(-c3nc(-c4ccccc4)no3)c3ccccc32)c(Cl)c1 | – | 48 h | 324 µM |
| O=c1cc(OCc2cc(-c3ccc(C(F)(F)F)cc3)no2)c2ccccc2o1 | MTS | 72 h | > 100 µM |
| c1ccc(-c2noc(-c3nn(Cc4ccc5ccccc5c4)c4ccccc34)n2)cc1 | – | 48 h | 173 µM |
| CCOC(=O)c1cc(C)n(Cn2cnc3ccccc32)n1 | MTT | 24 h | 47.9 µM |
| C=CCN1C(=O)C(=Nc2cccc(C)c2)c2ccccc21 | MTT | 48 h | > 100 µM |
| O=C(C=Cc1cccs1)c1ccc(OCCCOc2ccc(C(=O)C=Cc3cccs3)cc2)cc1 | MTT | 48 h | 30.7 µM |

| Compound | test | setting | IC50 |
| --- | --- | --- | --- |
| Cc1ccc(NC(=O)Cn2cc(COc3ncnc4[nH]cnc34)nn2)c(C)c1 | MTT | – | > 100 µM |
| CC(C)c1ccc(/C=C2\N=C(SCC(=O)O)N(c3ccccc3)C2=O)cc1 | MTT | – | 44.3 µg/mL |
| COc1cc([C@@H]2c3cc4c(cc3[C@@H](O[C@@H]3O[C@@H]5CO[C@@H](C)O[C@H]5[C@H](O)[C@H]3O)[C@H]3COC(=O)[C@H]23)OCO4)cc(OC)c1O | MTS | 72 h | 0.59 µM |
| Cc1cc2c(C(N)=O)cccc2n1-c1nc2c(c(NCc3cccnc3)n1)CCCN2 | ATP luminescence | 72 h | 1 µM |
| O=C1/C(=C/c2ccc3ccccc3c2O)NC(=S)N1c1ccccc1 | MTT | – | 7.25 µg/mL |
| N#Cc1ccc(-c2cc(COc3cc(=O)oc4ccccc34)on2)cc1 | MTS | 72 h | > 100 µM |
| Cc1noc(-c2nn(Cc3ccc(Cl)cc3Cl)c3ccccc23)n1 | – | 48 h | 192 µM |
| O=P1(c2ccccc2)CCCCC1 | MTT | 72 h | > 100 µM |
| COc1cccc2c1C(=O)c1c(O)c3c(c(O)c1C2=O)C[C@@](O)(C(=O)CO)C[C@@H]3O[C@H]1C[C@H](N)[C@H](O)[C@H](C)O1 | LDH | 48 h | 8.12 µM |
| O=[N+]([O-])c1ccc(O)c(C=NNc2ccc(Cl)cc2)c1 | MTT | 24 h | 11 µM |
| COc1cc([C@@H]2c3cc4c(cc3[C@@H](O[C@@H]3O[C@@H]5CO[C@@H](C)O[C@H]5[C@H](O)[C@H]3O)[C@H]3COC(=O)[C@H]23)OCO4)cc(OC)c1O | SRB | 72 h | 2.4 µM |
| CC(C)c1ccc(/C=C2\N=C(SCc3ccccc3)N(c3ccccc3)C2=O)cc1 | MTT | – | 72.9 µg/mL |
| O=C1CSC(=Nc2cc([N+](=O)[O-])ccc2[N+](=O)[O-])N1c1nnc(-c2ccc(C(F)(F)F)cc2N=C2SCC(=O)N2c2cc([N+](=O)[O-])ccc2[N+](=O)[O-])s1 | MTT | – | 80.9 µM |
| O=C(C=Cc1cccs1)c1ccc(OCCCCOc2ccc(C(=O)C=Cc3cccs3)cc2)cc1 | MTT | 48 h | 356 µM |
| O=C1CS/C(=N\c2cc(C(F)(F)F)ccc2-c2nnc(N3C(=O)CS/C3=N\c3ccc(Cl)cc3)s2)N1c1ccc(Cl)cc1 | MTT | – | 46.2 µM |
| Cc1ccc(CN2C(=O)C(=Nc3cccc(Cl)c3)c3ccccc32)cc1 | MTT | 48 h | 1.05 µM |
| O=[N+]([O-])c1cc(Br)c(O)c(C=NNc2ccc(C(F)(F)F)cc2)c1 | MTT | 24 h | 9.42 µM |
| CC(=O)O[C@@H]1[C@@H](OC(C)=O)[C@H](OC(C)=O)CO[C@H]1n1cc(Cn2c(C(=O)/C=C/c3ccc(F)cc3)nc3ccccc32)nn1 | LDH | 48 h | 9.97 µM |
| COc1ccc(N(Cc2csc(-c3ccc(C)cc3)n2)C(=O)CCCCCC(=O)NO)cc1 | MTT | 72 h | 1.19 µM |
| Cc1cc(NS(=O)(=O)c2ccc(NC(=O)/C(C#N)=C/c3ccncc3)cc2)no1 | MTT | 48 h | 187 µM |
| O=C(CCc1ccc(Cl)cc1)N1C(=O)C(=Nc2ccc(Cl)cc2Br)c2ccccc21 | MTT | 48 h | 23.2 µM |
| Fc1ccc2c(-c3nnc(Cc4ccccc4)s3)nn(Cc3ccccc3)c2c1 | – | 48 h | 73.9 µM |
| Cc1ccc(CN2C(=O)C(=Nc3cccc(C)c3)c3ccccc32)cc1 | MTT | 48 h | 0.39 µM |
| O=C1CS/C(=N\c2cc(C(F)(F)F)ccc2-c2nnc(N3C(=O)CS/C3=N\c3ccc(F)c(O)c3)s2)N1c1ccc(F)c(O)c1 | MTT | – | 21.2 µM |
| CNC(=S)N/N=C/c1cccc2cc3ccccc3nc12 | MTT | 48 h | 21.8 µM |
| CCc1ccc(N=C2C(=O)N(Cc3ccccc3)c3ccccc32)cc1 | MTT | 48 h | 0.9 µM |
| O=C1CS/C(=N\c2cc(C(F)(F)F)ccc2-c2nnc(N3C(=O)CS/C3=N\c3ccc(F)cc3)s2)N1c1ccc(F)cc1 | MTT | – | 21.2 µM |
